In data set [1] the test system is P-gp. Conditions: enriched diet; mice models of AD; cited from earlier work.
A short description of data set [2]: Safety of MC111 administration to rats. It is filed as in vivo. To be noted: 6 mg/kg dose.
The subject of data set [3] is P-gp. To be noted: colo-320 cells; cited from earlier work.
Data set [4] concerns P-glycoprotein (P-gp). The experiment in a line: Western blot of P-gp expression in whole-brain tissue. It counts as in vivo, Wistar rats. To be noted: MC111 4.5 or 6 mg/kg, 24 h.
The test system of data set [5] is P-gp. Conditions: SW480 human colon adenocarcinoma cells; cited from earlier work.
Data set [6] has as its system breast cancer resistance protein (BCRP). Conditions: colo-320 and MCF7 cells; cited from earlier work.
The test system of data set [7] is P-glycoprotein (P-gp). Details: species or system Wistar rats. Conditions: rat, in vivo.
Data set [8] concerns pregnane X receptor (PXR). The experiment in a line: Western blot of PXR expression in whole-brain tissue. It counts as in vivo, Wistar rats. A digest of the protocol:
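Male Wistar rats (RjHan:WI) got a single i.v. tail-vein dose of 4.5 or 6 mg/kg (n = 6 each) or vehicle (n = 6) under isoflurane, 24 h before scanning. The vehicle was 5% DMSO, 10% PEG 300 and 85% water. Whole-brain tissue was extracted in cold RIPA with protease inhibitors (~10:1 v/w). Semidry transfer to PVDF ran 2 h; blocking was 1 h in 3% BSA/TBST. PXR was normalised to histone H3, and group means to control.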
In general terms: Immunoblotting shows a protein as a band on a membrane.

The conditions of data set [9]: rat, in vivo, 4.5 mg/kg.
Data set [10] concerns P-gp. To be noted: long-term exposure (60 days); rat brain microvascular endothelial cells in vitro; cited from earlier work.
Data set [11] relates to P-gp. To be noted: caco-2 cells; cited from earlier work.
Data set [12] concerns P-gp. To be noted: isolated brain capillaries in vitro; cited from earlier work.
Data set [13] has as its system P-gp. To be noted: transgenic mouse model of human AD; treatment for 7 days; cited from earlier work.

“Also recorded” adds a separate entry of the source. Like-named read-outs stand apart in the source and are kept apart here.

These results are taken from PMC8383301 (Molecular Pharmaceutics, 2021).

As to `C=C1/C(=C\C=C2/CCC[C@]3(C)[C@@H]([C@H](C)CCCC(C)(C)O)CC[C@@H]23)C[C@@H](O)C[C@@H]1O` [1,25-Dihydroxyvitamin D3], in the data set on P-gp [1], the Aβ deposition result is reported as “reduced” and the P-gp function result is given as “induced”.
In the case of `Oc1ccc(-c2ccc(CN3CCN(C4CCCCC4)CC3)cc2)cc1` [MC111, 4′-((4-cyclohexylpiperazin-1-yl)methyl)-[1,1′-biphenyl]-4-ol], the safety of administration result in data set [2] is “safely administered”. For the same molecule, in the data set on P-gp [3], the “[3H]verapamil efflux (P-gp function)” value is on record as “increase”. Moreover, in the data set on P-glycoprotein (P-gp) [4], the “P-gp expression, treated vs control” value is on record as “did not detect changes; also recorded: no significant differences”. Also, in the data set on P-gp [5], the P-gp expression result was “increases”. Moreover, the “BCRP function and expression” value in data set [6] is on record as “activates”. Further, in the data set with P-glycoprotein (P-gp) [7], the “SUV–TAC of the whole brain, differences among the groups” value is “did not find any significant differences” and the “decrease of whole-brain K1 compared to the low-dose group” value is 29%. Also, in the data set on P-glycoprotein (P-gp) [7] (4.5 mg/kg), the “SUV40–60 min of the whole brain” value is recorded as 0.45 ± 0.02; the “decrease of VT and K1 values compared to the control group” value was “not statistically significant”; the “decrease of whole-brain K1 compared to controls” value is recorded as 7%; the “decrease of whole-brain VT compared to controls” value stood at 6%. Besides, in the data set on P-glycoprotein (P-gp) [7] (6 mg/kg), the “K1 and VT values compared to the control group” value is “significant reduction”; the “decrease of whole-brain K1 compared to controls” value turned out to be 34%. In addition, the “PXR expression levels, treated vs control” value in data set [8] is given as “did not detect any increase”. Besides, in data set [8] (high-dose group, MC111 6 mg/kg), the PXR expression levels result was “tendency to lower levels”. Besides, the “Ke vs control group” value in [9] is given as “no significant differences”.
With `NC(=O)N1c2ccccc2C=Cc2ccccc21` [carbamazepine], in the data set on P-gp [10], the “P-gp expression levels and P-gp function” value was “increased”.
For the molecule `COc1cc2c(c(OC)c1OC)-c1ccc(OC)c(=O)cc1[C@@H](NC(C)=O)CC2` [colchicine], in the data set on P-gp [11], the P-gp expression result was “increased” and the P-gp function entry is listed as “without increasing”.
Turning to `CC(C)=CCC[C@]1(C)[C@@H](CC=C(C)C)C[C@@]2(CC=C(C)C)C(=O)[C@]1(C(=O)C(C)C)C(=O)C(CC=C(C)C)=C2O` [hyperforin], in the data set on P-gp [12], the “P-gp expression and function” value is “increase”.
As to `CCC1(c2ccccc2)C(=O)NC(=O)NC1=O` [phenobarbital], in the data set with P-gp [10], the “P-gp expression levels and P-gp function” value is reported as “increased”.
As to `O=C1NC(=O)C(c2ccccc2)(c2ccccc2)N1` [phenytoin], in the data set on P-gp [10], the “P-gp expression levels and P-gp function” value is “increased”.
As to `CC(=O)[C@H]1[C@H](C#N)C[C@H]2[C@@H]3CC=C4C[C@@H](O)CC[C@]4(C)[C@H]3CC[C@@]21C` [pregnenolone-16α-carbonitrile], the P-gp function entry with P-gp [13] is reported as “restored”.
For `CO[C@H]1/C=C/O[C@@]2(C)Oc3c(C)c(O)c4c(O)c(c(/C=N/N5CCN(C)CC5)c(O)c4c3C2=O)NC(=O)/C(C)=C\C=C\[C@H](C)[C@H](O)[C@@H](C)[C@@H](O)[C@@H](C)[C@H](OC(C)=O)[C@@H]1C` [rifampin], the “P-gp expression and function” value in the data set on P-gp [12] is listed as “increase”.
On to `CCCC(CCC)C(=O)O` [valproic acid], for which the “P-gp expression levels and P-gp function” value in the data set with P-gp [10] was “increased”.
